Results pooled from the literature.
SIGMAR1: Sigma non-opioid intracellular receptor 1 (SIGMAR1, Homo sapiens, UniProt Q99720)
Nectin-4: Nectin-4 (Homo sapiens, UniProt Q96NY8)
PFF0160c E182D: Dihydroorotate dehydrogenase (quinone), mitochondrial (PFF0160c, Plasmodium falciparum, UniProt Q08210, E182D)

Compound | target | assay | endpoint | result
CC(CNCc1cn(Cc2cc(Br)cc(Br)c2)c2ccccc12)CNc1cc(=O)c2ccccc2[nH]1 (stereo not shown) | Dihydroorotate dehydrogenase (quinone), mitochondrial (PFF0160c, Plasmodium falciparum, UniProt Q08210) | enzyme activity, inhibitor, absorbance | IC50 | 2720 nM
CN(C)CCOC(C)(c1ccccc1)c1ccccn1 (stereo not shown) | SIGMAR1 | ligand displacement, radioligand | Ki | > 10000 nM
CCCC[C@@H]1NC(=O)[C@H](Cc2ccc(O)cc2)NC(=O)[C@@H]2CCCN2C(=O)[C@H](CC(=O)O)NC(=O)[C@H](C)NC(=O)[C@H](Cc2ccccc2)NC(=O)[C@@H]2CSCCC(=O)N3CN(CN(C3)C(=O)CCSC[C@H](NC(C)=O)C(=O)N[C@@H](CC(C)(C)C)C(=O)N[C@@H](CCC(=O)O)C(=O)N[C@@H](CCC(=O)O)C(=O)N[C@H](CCCCNC(=O)CCc3cn(CCOCCOCCOCCN(CCOCCOCCOCCC(=O)N[C@H]4CSCCC(=O)N5CN6CN(C5)C(=O)CCSC[C@H](NC(=O)[C@@H](CC(=O)O)NC(=O)[C@H](Cc5cccc7ccccc57)NC(=O)[C@@H]5CCCN5C4=O)C(=O)N[C@@H](CCSC)C(=O)N[C@@H](CCCCNC(=N)N)C(=O)N[C@@H](CC(=O)O)C(=O)N[C@@H](Cc4c[nH]c5ccccc45)C(=O)N[C@@H](CO)C(=O)N[C@@H]([C@@H](C)O)C(=O)N4CCC[C@H]4C(=O)N4C[C@H](O)C[C@H]4C(=O)N[C@@H](Cc4c[nH]c5ccccc45)C(=O)N[C@H](C(N)=O)CSCCC6=O)CCOCCOCCOCCn4cc(CCC(=O)NCCCC[C@H]5NC(=O)[C@H](CCC(=O)O)NC(=O)[C@H](CCC(=O)O)NC(=O)[C@H](CC(C)(C)C)NC(=O)[C@@H](NC(C)=O)CSCCC(=O)N6CN7CN(C6)C(=O)CCSC[C@H](NC(=O)[C@H](Cc6ccc(O)cc6)NC(=O)[C@@H]6CCCN6C5=O)C(=O)N[C@@H](Cc5ccccc5)C(=O)N[C@@H](C)C(=O)N[C@@H](CC(=O)O)C(=O)N5CCC[C@H]5C(=O)N[C@@H](Cc5ccc(O)cc5)C(=O)N[C@@H](CCCC)C(=O)N[C@H](C(N)=O)CSCCC7=O)nn4)nn3)C(=O)N3CCC[C@H]3C(=O)N[C@@H](Cc3ccc(O)cc3)C(=O)N2)C(=O)CCSC[C@@H](C(N)=O)NC1=O | Nectin-4 | binding, SPR | Kd | 5 nM
CN1CCN(C2=Nc3ccccc3Oc3ccc(Cl)cc32)CC1 | SIGMAR1 | ligand displacement, radioligand | Ki | > 10000 nM
CCCC[C@@H]1NC(=O)[C@H](Cc2ccc(O)cc2)NC(=O)[C@@H]2CCCN2C(=O)[C@H](CC(N)=O)NC(=O)[C@H](C)NC(=O)[C@H](Cc2ccccc2)NC(=O)[C@@H]2CSCCC(=O)N3CN(CN(C3)C(=O)CCSC[C@H](NC(C)=O)C(=O)N[C@@H](CC(C)(C)C)C(=O)N3CCC[C@H]3C(=O)N[C@@H](CCC(=O)O)C(=O)N[C@H](CCCCNC(=O)CCc3cn(CCOCCOCCOCCN(CCOCCOCCOCCC(=O)N[C@H]4CSCCC(=O)N5CN6CN(C5)C(=O)CCSC[C@H](NC(=O)[C@@H](CC(=O)O)NC(=O)[C@H](Cc5cccc7ccccc57)NC(=O)[C@@H]5CCCN5C4=O)C(=O)N[C@@H](CCSC)C(=O)N[C@@H](CCCCNC(=N)N)C(=O)N[C@@H](CC(=O)O)C(=O)N[C@@H](Cc4c[nH]c5ccccc45)C(=O)N[C@@H](CO)C(=O)N[C@@H]([C@@H](C)O)C(=O)N4CCC[C@H]4C(=O)N4C[C@H](O)C[C@H]4C(=O)N[C@@H](Cc4c[nH]c5ccccc45)C(=O)N[C@H](C(N)=O)CSCCC6=O)CCOCCOCCOCCn4cc(CCC(=O)NCCCC[C@H]5NC(=O)[C@H](CCC(=O)O)NC(=O)[C@@H]6CCCN6C(=O)[C@H](CC(C)(C)C)NC(=O)[C@@H](NC(C)=O)CSCCC(=O)N6CN7CN(C6)C(=O)CCSC[C@H](NC(=O)[C@H](Cc6ccc(O)cc6)NC(=O)[C@@H]6CCCN6C5=O)C(=O)N[C@@H](Cc5ccccc5)C(=O)N[C@@H](C)C(=O)N[C@@H](CC(N)=O)C(=O)N5CCC[C@H]5C(=O)N[C@@H](Cc5ccc(O)cc5)C(=O)N[C@@H](CCCC)C(=O)N[C@H](C(N)=O)CSCCC7=O)nn4)nn3)C(=O)N3CCC[C@H]3C(=O)N[C@@H](Cc3ccc(O)cc3)C(=O)N2)C(=O)CCSC[C@@H](C(N)=O)NC1=O | Nectin-4 | binding, SPR | Kd | 1.9 nM
COc1nc(NCC(C)C)nc(Oc2ccc(=O)n(Cc3ccccc3)n2)n1 | PFF0160c E182D | enzyme activity, inhibitor, absorbance | IC50 | 4640 nM
CC(CN1c2ccccc2Sc2ccccc21)N(C)C (stereo not shown) | SIGMAR1 | ligand displacement, radioligand | Ki | 433 nM
COc1cc(Nc2ccnc3cc(-c4ccncc4)ccc23)cc(OC)c1OC | PFF0160c E182D | enzyme activity, inhibitor, absorbance | IC50 | 1510 nM
CC(C)NC[C@@H](O)COc1cccc2ccccc12 | SIGMAR1 | ligand displacement, radioligand | Ki | 344 nM
CCCC[C@@H]1NC(=O)[C@H](Cc2ccc(O)cc2)NC(=O)[C@@H]2CCCN2C(=O)[C@H](CC(=O)O)NC(=O)[C@H](C)NC(=O)[C@H](Cc2ccccc2)NC(=O)[C@@H]2CSCCC(=O)N3CN(CN(C3)C(=O)CCSC[C@@H](C(=O)N[C@@H](C)C(N)=O)NC1=O)C(=O)CCSC[C@H](NC(=O)[C@H](C)NC(C)=O)C(=O)N[C@@H]([C@@H](C)CC)C(=O)N[C@@H](CCC(=O)O)C(=O)N[C@@H](CCC(=O)O)C(=O)N[C@H](CCCCNC(=O)CCc1cn(CCOCCOCCOCCOCCOCCC(=O)N[C@H]3CSCCC(=O)N4CN5CN(C4)C(=O)CCSC[C@H](NC(=O)[C@@H](CC(=O)O)NC(=O)[C@H](Cc4cccc6ccccc46)NC(=O)[C@@H]4CCCN4C3=O)C(=O)N[C@@H](CCSC)C(=O)N[C@@H](CCCCNC(=N)N)C(=O)N[C@@H](CC(=O)O)C(=O)N[C@@H](Cc3c[nH]c4ccccc34)C(=O)N[C@@H](CO)C(=O)N[C@@H]([C@@H](C)O)C(=O)N3CCC[C@H]3C(=O)N3C[C@H](O)C[C@H]3C(=O)N[C@@H](Cc3c[nH]c4ccccc34)C(=O)N[C@H](C(N)=O)CSCCC5=O)nn1)C(=O)N[C@@H](CCC(N)=O)C(=O)N[C@@H](Cc1ccc(O)cc1)C(=O)N2 | Nectin-4 | binding, SPR | Kd | 2.2 nM
N[C@@H](CC(=O)O)C(=O)O | tar (Salmonella enterica, UniProt P02941, E302Q/E491Q) | binding | Kd | 1000 nM
CCCC[C@@H]1NC(=O)[C@H](Cc2ccc(O)cc2)NC(=O)[C@@H]2CCCN2C(=O)[C@H](CC(=O)O)NC(=O)[C@H](C)NC(=O)[C@H](Cc2ccccc2)NC(=O)[C@@H]2CSCCC(=O)N3CN(CN(C3)C(=O)CCSC[C@@H](C(=O)N[C@@H](CNC(=O)CCOCCOCCOCCOCCOCCn3cc(CCC(=O)N[C@H]4CSCCC(=O)N5CN6CN(C5)C(=O)CCSC[C@H](NC(=O)[C@@H](CC(=O)O)NC(=O)[C@H](Cc5cccc7ccccc57)NC(=O)[C@@H]5CCCN5C4=O)C(=O)N[C@@H](CCSC)C(=O)N[C@@H](CCCCNC(=N)N)C(=O)N[C@@H](CC(=O)O)C(=O)N[C@@H](Cc4c[nH]c5ccccc45)C(=O)N[C@@H](CO)C(=O)N[C@@H]([C@@H](C)O)C(=O)N4CCC[C@H]4C(=O)N4C[C@H](O)C[C@H]4C(=O)N[C@@H](Cc4c[nH]c5ccccc45)C(=O)N[C@H](C(N)=O)CSCCC6=O)nn3)C(N)=O)NC1=O)C(=O)CCSC[C@H](NC(C)=O)C(=O)N[C@@H](CC(C)(C)C)C(=O)N1CCC[C@H]1C(=O)N[C@@H](CCC(=O)O)C(=O)N[C@H](C)C(=O)N1CCC[C@H]1C(=O)N[C@@H](Cc1ccc(O)cc1)C(=O)N2 | Nectin-4 | binding, SPR | Kd | 1.1 nM
CSc1nc2nc(C)c(Cc3cccc(C(F)(F)F)c3)c(C)n2n1 | PFF0160c E182D | enzyme activity, inhibitor, absorbance | IC50 | > 10000 nM
Cc1c2ccncc2c(C)c2c1[nH]c1ccccc12 | SIGMAR1 | ligand displacement, radioligand | Ki | > 10000 nM
CCCC[C@@H]1NC(=O)[C@H](Cc2ccc(O)cc2)NC(=O)[C@@H]2CCCN2C(=O)[C@H](CC(=O)O)NC(=O)[C@H](C)NC(=O)[C@H](Cc2ccccc2)NC(=O)[C@@H]2CSCCC(=O)N3CN(CN(C3)C(=O)CCSC[C@H](NC(C)=O)C(=O)N[C@@H](CC(C)(C)C)C(=O)N3CCC[C@H]3C(=O)N[C@@H](CCC(=O)O)C(=O)N[C@H](CCCCNC(=O)CCc3cn(CCOCCOCCOCCN(CCOCCOCCOCCC(=O)N[C@H]4CSCCC(=O)N5CN6CN(C5)C(=O)CCSC[C@H](NC(=O)[C@@H](CC(=O)O)NC(=O)[C@H](Cc5cccc7ccccc57)NC(=O)[C@@H]5CCCN5C4=O)C(=O)N[C@@H](CCSC)C(=O)N[C@@H](CCCCNC(=N)N)C(=O)N[C@@H](CC(=O)O)C(=O)N[C@@H](Cc4c[nH]c5ccccc45)C(=O)N[C@@H](CO)C(=O)N[C@@H]([C@@H](C)O)C(=O)N4CCC[C@H]4C(=O)N4C[C@H](O)C[C@H]4C(=O)N[C@@H](Cc4c[nH]c5ccccc45)C(=O)N[C@H](C(N)=O)CSCCC6=O)CCOCCOCCOCCn4cc(CCC(=O)NCCCC[C@H]5NC(=O)[C@H](CCC(=O)O)NC(=O)[C@@H]6CCCN6C(=O)[C@H](CC(C)(C)C)NC(=O)[C@@H](NC(C)=O)CSCCC(=O)N6CN7CN(C6)C(=O)CCSC[C@H](NC(=O)[C@H](Cc6ccc(O)cc6)NC(=O)[C@@H]6CCCN6C5=O)C(=O)N[C@@H](Cc5ccccc5)C(=O)N[C@@H](C)C(=O)N[C@@H](CC(=O)O)C(=O)N5CCC[C@H]5C(=O)N[C@@H](Cc5ccc(O)cc5)C(=O)N[C@@H](CCCC)C(=O)N[C@H](C(N)=O)CSCCC7=O)nn4)nn3)C(=O)N3CCC[C@H]3C(=O)N[C@@H](Cc3ccc(O)cc3)C(=O)N2)C(=O)CCSC[C@@H](C(N)=O)NC1=O | Nectin-4 | binding, SPR | Kd | 3.9 nM
Oc1cc(NC[C@H]2CCC[C@@H]2NCc2cc(Br)cc(Br)c2)nc2ccccc12 | PFF0160c E182D | enzyme activity, inhibitor, absorbance | IC50 | > 10000 nM
